Measured values published in ChEMBL document CHEMBL2417383, “Assay platform for clinically relevant metallo-β-lactamases” (J Med Chem, 2013).
Each block holds one molecule with its values, some of them ahead of it.

Assays:
[1] = Inhibition of recombinant SPM-1 (unknown origin) expressed in Escherichia coli BL21 (DE3) cells using FC4 as substrate assessed as residual activity at 1 mM preincubated for 10 mins prior to substrate addition by fluorescence-based assay relative to control
Method in brief: (§1)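 Mature SPM-1, E. coli codon-optimized, with N-terminal His6 tag cleavable by 3C protease, was expressed from pOPINF in E. coli BL21(DE3) pLysS in 2TY and purified to >95%. […] Fluorescence was read at λex 380/λem 460 nm and residual activity calculated.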

BL21-DE3 [2] = assay: Inhibition of recombinant SPM-1 (unknown origin) expressed in Escherichia coli BL21 (DE3) cells using FC4 as substrate assessed as residual activity at 200 uM preincubated for 10 mins prior to substrate addition by fluorescence-based assay relative to control; method in brief: as §1
BL21-DE3 [3] = tested on: BL21-DE3
BL21-DE3 [4] = tested on: BL21-DE3; remark: listed apart in the source
BL21-DE3 [5] = tested on: BL21-DE3; remark: listed apart in the source
BL21-DE3 [6] = tested on: BL21-DE3; remark: listed apart in the source
BL21-DE3 [7] = tested on: BL21-DE3; remark: listed apart in the source
[8] = Chemical stability of the compound in aqueous solution; assay type: physicochemical; settings: buffer
Method in brief: (§2)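 Substrate autohydrolysis was followed in aqueous assay buffer at room temperature over time, up to at least 8 h.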

[9] = Chemical stability of the compound in buffer assessed as compound hydrolysis after 8 hrs; assay type: physicochemical; method in brief: as §2

Compound: O=C(O)CC[C@@H](NC(=O)c1nc(Cl)c2ccccc2c1O)C(=O)O
- Activity [1]: < 5%

Compound: CC(C)C[C@@H](NC(=O)c1nc(Cl)c2ccccc2c1O)C(=O)O
- Activity (BL21-DE3 [2]): 32%
- Activity [1]: < 5%

Compound: O=C(N[C@@H](Cc1c[nH]c2ccccc12)C(=O)O)c1nc(Cl)c2ccccc2c1O
- Activity [1]: < 5%

- Km (BL21-DE3 [3]): 8.8 µM
- Km (BL21-DE3 [4]): 7.2 µM
- Km (BL21-DE3 [5]): 16 µM
- Km (BL21-DE3 [6]): 55.7 µM
- Km (BL21-DE3 [7]): 8.1 µM
Compound: O=C(Cc1cccs1)N[C@@H]1C(=O)N2C(C(=O)O)=C(/C=C/c3ccc([N+](=O)[O-])cc3[N+](=O)[O-])CS[C@H]12
- kcat (BL21-DE3 [3]): 25.3 s⁻¹
- kcat (BL21-DE3 [4]): 226 s⁻¹
- kcat (BL21-DE3 [5]): 0.7 s⁻¹
- kcat (BL21-DE3 [6]): 2790 s⁻¹
- kcat (BL21-DE3 [7]): 14.9 s⁻¹

Compound: CC(C)[C@@H](NC(=O)c1nc(Cl)c2ccccc2c1O)C(=O)O
- Activity [1]: 16%

Compound: O=C(O)C[C@@H](NC(=O)c1nc(Cl)c2ccccc2c1O)C(=O)O
- Activity [1]: < 5%

Compound: CC(C)[C@H](NC(=O)c1nc(Cl)c2ccccc2c1O)C(=O)O
- Activity [1]: 16%

Compound: CC(C)C[C@H](NC(=O)c1nc(Cl)c2ccccc2c1O)C(=O)O
- Activity (BL21-DE3 [2]): 26%
- Activity [1]: < 5%

Compound: O=C(O)CC[C@H](NC(=O)c1nc(Cl)c2ccccc2c1O)C(=O)O
- Activity [1]: < 5%

Compound: O=C(O)C[C@H](NC(=O)c1nc(Cl)c2ccccc2c1O)C(=O)O
- Activity [1]: < 5%

- Stability [8]: Stable
- Stability [9]: Stable
Compound: O=C(Cc1ccccc1)N[C@@H]1C(=O)N2C(C(=O)O)=C(COc3ccc4ccc(=O)oc4c3)C[S+]([O-])[C@H]12 (stereo partly specified)

Compound: O=C(N[C@H](Cc1c[nH]c2ccccc12)C(=O)O)c1nc(Cl)c2ccccc2c1O
- Activity [1]: < 5%

- Stability [8]: Stable
- Stability [9]: Stable
Compound: O=C(Cc1ccccc1)N[C@@H]1C(=O)N2C(C(=O)O)=C(COc3ccc4ccc(=O)oc4c3)CS(=O)(=O)[C@H]12
